Measurements of several laboratories.
Target: MAP kinase-activated protein kinase 3 (MAPKAPK3, Homo sapiens, UniProt Q16644)

Structure (SMILES) | observed | mode | method | concentration | endpoint | result
CCCS(=O)(=O)Nc1ccc(F)c(C(=O)c2c[nH]c3ncc(-c4ccc(Cl)cc4)cc23)c1F | enzyme activity | inhibitor |  | 1 µM | inhibition | < 10%
Cc1cnc(NC2CCOCC2)nc1-n1cnc(C(=O)NC(CN)c2cc(F)cc(Cl)c2)c1 (stereo not drawn) | enzyme activity | inhibitor | radiometric | 1 µM | remaining activity | 110%
CC/C(=N\NC(=O)NCc1cccc(O)c1)c1ccc(O)c(C)c1O | enzyme activity | inhibitor |  | 0.1 µM | inhibition | -6%
CCN(CC)CCNC(=O)c1c(C)[nH]c(/C=C2\C(=O)Nc3ccc(F)cc32)c1C | enzyme activity | inhibitor |  | 0.3 µM | inhibition | -10%
CNc1cccc2cc(C(=O)Nc3ccc(C(=O)O)cc3)c(=O)[nH]c12 | enzyme activity | inhibitor |  | 10 µM | inhibition | -3.2%
O=C(Nc1cnn(-c2csc(C(=O)NC3COC3)c2)c1)Nc1ccccc1Cl | enzyme activity | inhibitor |  | 5 µM | remaining activity | 83.5%
CCOc1cc(-c2nncn2C)ccc1Nc1ncc2cc(C)nc(NCC(C)(C)C)c2n1 | enzyme activity | inhibitor | FRET | 1 µM | inhibition | < 15%
CNC(=O)c1cc(Oc2ccc(NC(=O)Nc3ccc(Cl)c(C(F)(F)F)c3)cc2)ccn1 | enzyme activity | inhibitor |  | 10 µM | inhibition | -5%
CC(C)(C)c1nc(-c2cccc(NS(=O)(=O)c3c(F)cccc3F)c2F)c(-c2ccnc(N)n2)s1 | enzyme activity | inhibitor | radiometric | 1 µM | remaining activity | 92%
Cc1ccc(Nc2nccc(N(C)c3ccc4c(C)n(C)nc4c3)n2)cc1S(N)(=O)=O | enzyme activity | inhibitor |  | 10 µM | inhibition | -3%
COc1cc2ncnc(Nc3ccc(Oc4ccccc4)cc3C)c2cc1OC | enzyme activity | inhibitor |  | 1 µM | inhibition | 0%
FC(F)c1nc2ccccc2n1-c1nc(N2CCOCC2)nc(N2CCOCC2)n1 | enzyme activity | inhibitor |  | 10 µM | remaining activity | 97%
CC(C)(O)[C@H]1CC[C@H](Nc2ccc3ncc(-c4cccc(C(F)(F)F)c4)n3n2)CC1 | enzyme activity | inhibitor |  | 1 µM | remaining activity | 103%
O=C1NC(=O)c2cc(Nc3ccc(F)cc3)c(Nc3ccc(F)cc3)cc21 | cell-free assay |  |  | 0.5 µM | remaining signal | 95.9%
FC(F)(F)Oc1cccc(-c2cnc3ccc(-c4ccncc4)nn23)c1 | enzyme activity | inhibitor | radiometric | 1 µM | activity vs control | 107%
Cn1c(=O)n(-c2ccc(C(C)(C)C#N)cc2)c2c3cc(-c4cnc5ccccc5c4)ccc3ncc21 | enzyme activity | inhibitor |  | 10 µM | remaining activity | 110%
COc1cc(Nc2cnc(C#N)c(O[C@H](C)CN(C)C)n2)ncc1-c1cnn(C)c1 | enzyme activity | inhibitor | radiometric | 1 µM | remaining activity | 96%
CCCCNc1ncc2c(-c3ccc(F)cc3)nn(C[C@H]3CC[C@H](N)CC3)c2n1 | target engagement in cells | inhibitor | chemoproteomics | 20 mM | inhibition | 6.1%
